Assay outcomes from PubChem.
XiGFP reactiv: X-chromosome reactivation activator; XiGFP mouse fibroblasts, % GFP-positive cells imaging, 3 d; cells co-treated with 5-aza-dC sensitizer; scaled so ellipticine positive control = 100%; activation, % at 7.58 µM; actives 0.055% (n = 360,000);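 active = mean normalized replicate activation at least 10% and every replicate at or above 10%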
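System: XiGFP fibroblasts, SV40-immortalized. Medium: DMEM plus 5-aza-dC sensitizer. Doses: single point. Timing: 3 d treatment, 15 min room-temperature fixation. Control set: ellipticine 6 µM.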
ABCB6 inh 2: inhibitors of human ABC transporter ABCB6; Q9NP58; AID 602162; fluorescence ratio to DMSO, % at 10 µM; actives 0.19% (n = 360,000); K562-ABCB6 porphyrin accumulation, flow cytometry, 1 h; hits give low values;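 active = fluorescence ratio to DMSO below 75%, the collection mean minus 3 SD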;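 also: signal is porphyrin accumulated inside mitochondria; lower ratio means ABCB6 inhibition with less porphyrin fluorescence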
Myeloid diff MLP: myeloid differentiation induction; AID 624256; calls only at 10 µM; ER-HoxA9 myeloid progenitors, lysozyme-GFP differentiation, flow cytometry; actives 1% (n = 360,000);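 active = normalized GFP-positive differentiation at or above the plate's own cutoff, the solvent-only control mean plus 3 SD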;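 also: cells exposed to compound for four days before flow analysis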
Hits are given with their value; – = inactive; · = not tested or not shown; + = active, no number. Only a selection was taken, and hits are over-represented in it overall.

SMILES | XiGFP reactiv | ABCB6 inh 2 | Myeloid diff MLP
CC(=O)N1c2ccc(S(=O)(=O)N(C)c3cc(C)ccc3C)cc2CC1C (stereo not given) | – | – | –
CCN(C[C@H]1N[C@@](CC)(C(=O)OC)[C@H]2C(=O)N(Cc3ccccc3)C(=O)[C@@H]12)C(=O)Nc1ccc(C)cc1 | – | – | +
C/C(CC(=O)Nc1ccc2c(c1)OCCO2)=N\NC(=O)COc1cccc(C)c1 | – | – | +
CC(=O)NNC(=O)c1[nH]c2ccc(Br)cc2c1-c1ccccc1 | – | – | –
C[C@H](CO)N1C[C@H](C)[C@@H](CN(C)S(=O)(=O)c2cn(C)cn2)Oc2ccc(NS(=O)(=O)c3cn(C)cn3)cc2CC1=O | – | · | ·
CN(C)S(=O)(=O)c1ccc(N2C(=O)CC2(/C=C/c2ccccc2)C(=O)NC2CCCC2)cc1 (stereo not given) | – | – | –
O=C(Nc1ccc(-n2nncc2-c2ccco2)cc1)c1cc2ccccc2oc1=O | · | – | –
O=C(CCc1nc2ccccc2c(=O)[nH]1)OCC(=O)N1CCc2ccccc21 | – | – | –
Cc1nn(CCc2nn[nH]n2)c2nc(-c3ccc(C4CCCCC4)cc3)cc(C(F)(F)F)c12 | – | – | +
O=C(N[C@H]1C=C[C@H](CC(=O)N2CCCCC2)O[C@@H]1CO)c1ccc2c(c1)OCO2 | – | · | ·
C[C@H](CO)N1C[C@H](C)[C@H](CN(C)S(=O)(=O)c2ccc(Cl)cc2)Oc2ccc(NC(=O)CCCN(C)C)cc2C1=O | – | · | ·
Cn1c(Cc2ccccc2)nnc1SCC(=O)Nc1ccccc1 | – | – | –
CO[C@@H]1CN(C)C(=O)c2cc(NC(=O)C3CCC3)ccc2OC[C@H](C)N(CC2CCCCC2)C[C@H]1C | – | · | ·
O=[N+]([O-])c1cc([N+](=O)[O-])c(Oc2ccc(Cl)c3cccnc23)cc1NN1CCCCC1 | – | – | +
COc1cccc(C(=O)NCC(=O)N/N=C/c2ccc3c(c2)OCO3)c1 | – | 73 | –
COc1ccc(C(=O)/C=C/c2ccc(OC)c(Cn3nnc4ccccc43)c2)cc1 | – | – | +
C[C@@H]1CN([C@H](C)CO)C(=O)c2cc(NC(=O)CCN3CCOCC3)ccc2O[C@H]1CN(C)Cc1ccc(Cl)c(Cl)c1 | – | · | ·
Cc1ccccc1S(=O)(=O)N(C)C[C@H]1OCc2cnnn2CCCC(=O)N([C@@H](C)CO)C[C@H]1C | – | – | –
Cc1ccc(Cl)cc1NC(=S)NCc1cccn1C | – | 73 | –
O=C(CNC(=O)c1ccccc1F)NNC(=O)c1ccccc1O | – | – | +
C[C@H](CO)N1C[C@H](C)[C@H](CN(C)CC2CC2)Oc2ccc(NC(=O)Cc3cn(C)c4ccccc34)cc2CC1=O | – | · | ·
C[C@@H]1CCCCO[C@@H](CN(C)C(=O)CCC(F)(F)F)[C@H](C)CN([C@@H](C)CO)C(=O)c2cc(NS(C)(=O)=O)ccc2O1 | – | · | ·
COc1cc(/C=C2/SC(=S)N(CCC(=O)N3CCN(C)CC3)C2=O)cc(OC)c1OC | – | – | –
Cc1noc(C)c1S(=O)(=O)Nc1ccc2c(c1)C(=O)N([C@@H](C)CO)C[C@H](C)[C@H](CN(C)Cc1ccc3c(c1)OCO3)O2 | – | · | ·
Cc1nn(Cc2ccccc2)c(Cl)c1C(=O)OCc1nnc(-c2ccccc2)o1 | · | – | –
SMILES | XiGFP reactiv | ABCB6 inh 2 | Myeloid diff MLP
O=C(/C=C/c1ccc(F)cc1)N1CC[C@@]2(O)CCCC[C@H]2C1 | – | – | +
COc1ccc(-c2ccc(C#N)c(SCC(=O)Nc3sc4c(c3C#N)CCC4)n2)cc1 | · | – | –
Cc1ccc(Oc2cc([N+](=O)[O-])cc3c2C(=O)Nc2ccccc2O3)cc1 | – | – | +
CS(=O)(=O)N1[C@H](CO)[C@H](c2ccccc2)[C@@H]1C#N | – | · | ·
CC(C)NC(=O)Cn1cnc2c1c(=O)n(C)c(=O)n2C | · | – | –
CCC(=O)N(Cc1cc2cc(OC)ccc2[nH]c1=O)c1ccccc1OC | – | – | –
Cc1ccc(NC(=O)/C=C/c2ccc3c(c2)OCO3)nc1 | – | – | +
Cc1ccccc1S(=O)(=O)N1C[C@@H](O)COC[C@@H]2O[C@H](CC(=O)NCCc3ccccc3)CC[C@H]21 | – | · | ·
O=C(C1CC1)N1C[C@H]2[C@@H](c3ccccc31)[C@@H](CO)N2Cc1ccccc1Cl | – | · | ·
CC(C)c1nnc(NC(=O)CCC(=O)Nc2ccc(Cl)cc2)s1 | – | – | –
O=C(Nc1ccncc1)c1cccc(S(=O)(=O)N2CCc3ccccc32)c1 | – | – | +
CO[C@@H]1CN(C)C(=O)c2cc(NC(=O)Nc3c(C)noc3C)ccc2OC[C@H](C)N(C)C[C@H]1C | – | · | ·
Cc1cccc(NC(=O)CN2CCN(C(=O)c3cc(C4CC4)nn3-c3ccccc3)CC2)c1C | – | – | +
O=C(C[C@@H]1CC[C@@H]2[C@H](COC[C@H](O)CN2C(=O)c2ccccn2)O1)NC1CCC1 | – | · | ·
